Results reported in ChEMBL document CHEMBL5247671, “Design and Synthesis of Pyrazole-Based Macrocyclic Kinase Inhibitors Targeting BMPR2” (ACS Med Chem Lett, 2023).

Experiments:
[1] = biological target: T1, Glycogen synthase kinase-3 beta (Homo sapiens, UniProt P49841); experiment: Binding affinity to recombinant GSK3B (unknown origin) assessed as change in melting temperature at 10 uM by DSF assay
Summary of the method: (§1)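 Differential scanning fluorimetry on an in-house panel of 90 recombinant kinases. Stabilization is read as the shift in melting temperature (ΔTm) relative to ligand-free protein. Staurosporine served as the positive control, and binding was also compared against its ΔTm.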
Target sequence in this assay (P49841 whole entry, looked up): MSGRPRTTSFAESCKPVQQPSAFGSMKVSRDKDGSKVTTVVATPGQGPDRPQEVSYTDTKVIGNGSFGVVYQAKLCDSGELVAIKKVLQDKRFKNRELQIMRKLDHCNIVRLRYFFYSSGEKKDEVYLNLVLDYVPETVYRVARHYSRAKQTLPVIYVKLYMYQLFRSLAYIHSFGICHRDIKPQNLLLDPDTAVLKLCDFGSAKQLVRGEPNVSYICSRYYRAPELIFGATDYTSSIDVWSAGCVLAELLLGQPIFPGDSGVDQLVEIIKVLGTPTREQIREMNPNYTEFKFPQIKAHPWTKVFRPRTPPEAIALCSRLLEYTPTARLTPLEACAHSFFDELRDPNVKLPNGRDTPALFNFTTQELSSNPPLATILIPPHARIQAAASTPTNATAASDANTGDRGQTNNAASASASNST

[2] = biological target: T2, Serine/threonine-protein kinase 3 (Homo sapiens) (UniProt Q13188); experiment: Binding affinity to recombinant STK3 (unknown origin) assessed as change in melting temperature at 10 uM by DSF assay; summary of the method: as §1
T2 sequence (whole entry): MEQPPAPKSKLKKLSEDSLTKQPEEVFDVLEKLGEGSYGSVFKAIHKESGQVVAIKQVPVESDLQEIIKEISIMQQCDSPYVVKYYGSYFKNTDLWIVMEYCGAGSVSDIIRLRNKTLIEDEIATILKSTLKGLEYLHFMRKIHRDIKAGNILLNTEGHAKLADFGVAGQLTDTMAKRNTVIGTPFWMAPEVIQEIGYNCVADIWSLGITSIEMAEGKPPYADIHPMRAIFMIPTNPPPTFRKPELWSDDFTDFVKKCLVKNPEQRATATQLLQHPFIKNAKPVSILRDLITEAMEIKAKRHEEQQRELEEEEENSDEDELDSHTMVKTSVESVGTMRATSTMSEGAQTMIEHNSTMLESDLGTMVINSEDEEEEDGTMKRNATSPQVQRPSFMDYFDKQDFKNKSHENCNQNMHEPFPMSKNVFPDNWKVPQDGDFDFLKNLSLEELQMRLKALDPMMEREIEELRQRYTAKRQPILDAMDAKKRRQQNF

[3] = system: BMP2-inducible protein kinase (Homo sapiens); experiment: Binding affinity to recombinant BMP2K (unknown origin) assessed as change in melting temperature at 10 uM by DSF assay
[4] = biological target: T1, Glycogen synthase kinase-3 beta; experiment: Inhibition of N-terminal NanoLuc-fused full length intact GSK3B (unknown origin) transfected in HEK293T cells incubated for 2 hrs in presence of tracer K8 by NanoBRET assay; format: cell-based
Summary of the method: (§2)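 Cellular target engagement by NanoBRET in intact cells expressing NanoLuc-fused GSK3A or GSK3B, with EC50 values derived from tracer displacement.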
Target sequence in this assay (P49841 whole entry): as the sequence (P49841 whole entry, looked up) above

[5] = biological target: T3, Bone morphogenetic protein receptor type-2 (Homo sapiens, UniProt Q13873); experiment: Inhibition of BMPR2 (174 to end residues) (unknown origin) using MBP as substrate incubated for 60 mins in presence of ATP by ADP Glo assay
T3 sequence (Q13873 whole entry): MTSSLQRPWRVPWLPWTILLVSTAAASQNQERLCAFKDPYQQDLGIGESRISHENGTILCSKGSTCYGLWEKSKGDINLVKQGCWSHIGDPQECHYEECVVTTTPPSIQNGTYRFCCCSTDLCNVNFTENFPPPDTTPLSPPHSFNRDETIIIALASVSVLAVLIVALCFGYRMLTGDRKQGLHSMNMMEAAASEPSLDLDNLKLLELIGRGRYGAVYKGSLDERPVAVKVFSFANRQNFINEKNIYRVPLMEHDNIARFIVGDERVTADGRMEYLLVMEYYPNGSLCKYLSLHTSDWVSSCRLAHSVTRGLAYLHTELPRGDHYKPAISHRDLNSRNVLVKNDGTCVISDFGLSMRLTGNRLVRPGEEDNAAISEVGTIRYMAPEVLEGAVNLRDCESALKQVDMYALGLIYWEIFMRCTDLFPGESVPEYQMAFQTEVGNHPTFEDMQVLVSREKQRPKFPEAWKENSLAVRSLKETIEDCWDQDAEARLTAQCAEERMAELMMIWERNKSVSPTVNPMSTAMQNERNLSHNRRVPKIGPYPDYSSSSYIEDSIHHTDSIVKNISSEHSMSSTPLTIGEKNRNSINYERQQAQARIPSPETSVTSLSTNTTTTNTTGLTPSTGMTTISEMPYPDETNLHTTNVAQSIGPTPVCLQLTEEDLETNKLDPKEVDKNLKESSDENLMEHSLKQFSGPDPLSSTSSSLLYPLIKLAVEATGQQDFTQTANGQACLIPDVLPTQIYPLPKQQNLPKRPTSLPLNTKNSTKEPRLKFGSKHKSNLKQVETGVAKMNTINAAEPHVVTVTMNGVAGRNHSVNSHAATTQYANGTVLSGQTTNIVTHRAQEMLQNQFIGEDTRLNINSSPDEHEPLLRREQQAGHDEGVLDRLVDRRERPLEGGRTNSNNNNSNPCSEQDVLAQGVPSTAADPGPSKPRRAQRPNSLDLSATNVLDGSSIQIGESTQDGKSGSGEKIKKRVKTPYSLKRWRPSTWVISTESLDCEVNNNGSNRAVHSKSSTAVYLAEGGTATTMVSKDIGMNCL
Summary of the method: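 Enzymatic inhibition of the BMPR2 kinase was read out by ADP-Glo detection of ADP formed, and IC50 values were derived from concentration–response data.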

[6] = biological target: T4, Bone morphogenetic protein receptor type-2 (Homo sapiens) (UniProt Q13873); experiment: Binding affinity to recombinant BMPR2 (unknown origin) assessed as change in melting temperature at 10 uM by DSF assay; summary of the method: as §1
T4 sequence (whole entry): T3 sequence (Q13873 whole entry)

[7] = biological target: T1, Glycogen synthase kinase-3 beta; experiment: Inhibition of N-terminal NanoLuc-fused full length lysed GSK3B (unknown origin) transfected in HEK293T cells incubated for 2 hrs in presence of tracer K8 by NanoBRET assay; format: cell-based
Summary of the method: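 GSK3B NanoBRET run in the lysed mode, with cells permeabilized by digitonin to bypass compound cell penetration. EC50 values were derived from tracer displacement.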
Target sequence in this assay (P49841 whole entry): as the sequence (P49841 whole entry, looked up) above

[8] = biological target: Glycogen synthase kinase-3 alpha (Homo sapiens, UniProt P49840); experiment: Inhibition of N-terminal NanoLuc-fused full length GSK3A (unknown origin) transfected in HEK293T cells incubated for 2 hrs in presence of tracer K8 by NanoBRET assay; format: cell-based; summary of the method: as §2
Glycogen synthase kinase-3 alpha, sequence (P49840 whole entry, the tested form may be a part): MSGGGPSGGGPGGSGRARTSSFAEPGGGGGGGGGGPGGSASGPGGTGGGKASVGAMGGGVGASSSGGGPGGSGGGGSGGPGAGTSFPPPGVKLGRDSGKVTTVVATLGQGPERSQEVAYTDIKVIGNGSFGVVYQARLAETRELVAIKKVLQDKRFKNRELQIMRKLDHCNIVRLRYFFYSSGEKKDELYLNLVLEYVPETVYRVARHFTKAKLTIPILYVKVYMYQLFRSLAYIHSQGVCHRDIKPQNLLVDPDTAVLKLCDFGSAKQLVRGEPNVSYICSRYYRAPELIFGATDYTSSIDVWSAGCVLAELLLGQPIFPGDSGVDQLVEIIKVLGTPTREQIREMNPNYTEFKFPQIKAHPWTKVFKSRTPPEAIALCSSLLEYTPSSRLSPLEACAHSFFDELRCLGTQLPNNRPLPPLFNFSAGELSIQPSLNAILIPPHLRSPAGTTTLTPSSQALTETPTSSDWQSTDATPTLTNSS

[9] = biological target: T4, Bone morphogenetic protein receptor type-2 (Homo sapiens); experiment: Binding affinity to BMPR2 (unknown origin) assessed as change in entropy by ITC assay
Summary of the method: (§3)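 Binding measured by isothermal titration calorimetry against the recombinant BMPR2 kinase domain. Thermodynamic binding parameters, including the dissociation constant, were derived from the titration data.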

TGF-beta receptor type-1 = biological target: T5, TGF-beta receptor type-1 (Homo sapiens, UniProt P36897); experiment: Inhibition of ALK5 (unknown origin) assessed as dissociation constant
T5 sequence (P36897 whole entry): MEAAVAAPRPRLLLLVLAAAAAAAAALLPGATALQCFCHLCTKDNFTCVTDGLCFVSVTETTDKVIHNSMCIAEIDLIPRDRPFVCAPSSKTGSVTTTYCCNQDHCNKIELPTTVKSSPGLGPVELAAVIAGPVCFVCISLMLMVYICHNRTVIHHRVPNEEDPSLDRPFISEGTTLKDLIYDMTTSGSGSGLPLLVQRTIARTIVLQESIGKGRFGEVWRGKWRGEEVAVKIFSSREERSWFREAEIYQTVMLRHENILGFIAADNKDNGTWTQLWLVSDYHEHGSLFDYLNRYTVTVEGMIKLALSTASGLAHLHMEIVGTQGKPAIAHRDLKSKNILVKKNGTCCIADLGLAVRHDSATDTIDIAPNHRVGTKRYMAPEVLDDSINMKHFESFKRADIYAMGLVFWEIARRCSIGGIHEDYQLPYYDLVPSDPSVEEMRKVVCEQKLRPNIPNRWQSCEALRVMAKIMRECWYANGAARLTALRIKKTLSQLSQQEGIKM

[10] = biological target: T3, Bone morphogenetic protein receptor type-2; experiment: Inhibition of BMPR2 (unknown origin) assessed as dissociation constant by ITC assay; summary of the method: as §3
[11] = biological target: T4, Bone morphogenetic protein receptor type-2 (Homo sapiens); experiment: Binding affinity to BMPR2 (unknown origin) assessed as change in enthalpy by ITC assay; summary of the method: as §3

ΔTm [1] [°C]	ΔTm [2] [°C]	ΔTm [3] [°C]	IC50 [5] [nM]	ΔTm [6] [°C]	Compound	IC50 [4] [nM]	IC50 [7] [nM]	IC50 [8] [nM]	deltaS [9] [cal/mol.K]	Kd (TGF-beta receptor type-1) [nM]	Kd [10] [nM]	deltaH [11] [kcal/mol]
> 5	> 5	> 5			O=C1NCCCCCCNc2nccc(n2)Nc2cc1[nH]n2							
4.9			630	4.6	O=C1NCCCCCNc2nccc(n2)Nc2cc1[nH]n2	> 45000	3500	> 45000				
7.2			461	5	O=C1NCCc2cccc(c2)Nc2nccc(n2)Nc2cc1[nH]n2							

Compound	ΔTm [1] [°C]	ΔTm [2] [°C]	ΔTm [3] [°C]	IC50 [5] [nM]	ΔTm [6] [°C]	IC50 [4] [nM]	IC50 [7] [nM]	IC50 [8] [nM]	deltaS [9] [cal/mol.K]	Kd (TGF-beta receptor type-1) [nM]	Kd [10] [nM]	deltaH [11] [kcal/mol]
N#CCc1ccc(Nc2nccc(Nc3cc(C4CC4)[nH]n3)n2)cc1	14			36.2	9.2	3.8	1.2	4	-1.97	324	186	-9.61
